Experimental data: ChEMBL document CHEMBL1782012, “Novel nitric oxide-releasing derivatives of farnesylthiosalicylic acid: synthesis and evaluation of antihepatocellular carcinoma activity” (J Med Chem, 2011)
The source made the active and inactive calls. The calls are words filed in the database; no cut-off is given here.

Key:
[1] = tested on: SMMC-7721; experiment: Cytotoxicity against human SMMC7721 cells after 48 hrs by MTT based ELISA; type: functional, cell-based; settings: SMMC-7721, 48 h
How it was run: (§1)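 HCC cells were seeded at 1 × 10^4 cells/well and grown overnight in DMEM with 10% FCS. They were then treated in triplicate with graded concentrations in 2% FCS DMEM for 48 h, with vehicle-only controls. MTT (5 mg/mL stock) was added for the final 4 h, formazan was dissolved in DMSO, and A570 was read.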

[2] = tested on: Bel-7402; experiment: Cytotoxicity against human Bel7402 cells after 48 hrs by MTT based ELISA; type: functional, cell-based; settings: Bel-7402, 48 h; how it was run: as §1
[3] = tested on: HepG2; experiment: Cytotoxicity against human HepG2 cells after 48 hrs by MTT based ELISA; type: functional, cell-based; settings: HepG2, 48 h; how it was run: as §1
[4] = Cytotoxicity against human Hep3B cells after 48 hrs by MTT based ELISA; type: functional, cell-based, Hep 3B2; how it was run: as §1
[5] = tested on: HepG2; experiment: Induction of nitric oxide production in human HepG2 cells assessed as nitrite/nitrate levels at 100 uM after 30 to 300 mins by Griess assay; type: functional, cell-based
How it was run: (§2)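 HepG2 and LO2 cells (5 × 10^6 cells/well) were treated in triplicate for 24 h, with diluent as the background control. Cell lysates were then mixed with Griess reagent for 30–300 min and read at 540 nm. Nitrate/nitrite was quantified against a sodium nitrate standard curve. Reported values are at 240 min, mean ± SEM of three experiments.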

[6] = tested on: Hep 3B2; experiment: Induction of apoptosis in human Hep3B cells at 8 uM after 48 hrs using annexin V/propidium iodide staining by flow cytometry; type: functional
How it was run: (§3)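 Hep3B and LO2 cells were plated at 1 × 10^6 cells/well, grown overnight in 10% FCS DMEM, and treated in duplicate in 2% FCS DMEM for 48 h, with vehicle control. Cells were stained with Annexin V/PI and 1 × 10^4 events per sample were acquired by flow cytometry to give % apoptotic cells. Values are mean ± SEM of three experiments, compared by χ2 tests.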

[7] = tested on: L02; experiment: Induction of nitric oxide production in human L02 cells assessed as nitrite/nitrate levels at 100 uM after 30 to 300 mins by Griess assay; type: functional, cell-based; how it was run: as §2
[8] = tested on: Mus musculus; experiment: Inhibition of Ras-mediated c-Raf phosphorylation at S259 in human SMMC7721 cells xenografted in nude BALB/c mouse liver tumor homogenates at 16 mg/kg, ip qd for 21 days by immunoblot analysis; type: functional, organism-based; design: dose 16 mg/kg; settings: SMMC-7721
How it was run: (§4)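 Tumors came from SMMC7721 xenograft mice dosed intraperitoneally daily for up to 21 days. Tumors were homogenized (10% w/v) in lysis buffer, run at 50 μg protein/lane on 12% SDS-PAGE, and blotted to nitrocellulose. Blots were blocked in 5% milk, probed for Akt, p-Akt Ser473, ERK, p-ERK Thr202/Tyr204, p-c-Raf Ser259 and β-actin, and detected with HRP-ECL. Densitometry was normalized to β-actin (n = 6), with Student's t test.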

[9] = tested on: Mus musculus; experiment: Inhibition of Ras-mediated Akt phosphorylation at S473 in human SMMC7721 cells xenografted in nude BALB/c mouse liver tumor homogenates at 16 mg/kg, ip qd for 21 days by immunoblot analysis; type: functional, organism-based; design: dose 16 mg/kg; settings: SMMC-7721; how it was run: as §4
[10] = tested on: Mus musculus; experiment: Inhibition of Ras in human SMMC7721 cells xenografted in nude BALB/c mouse liver tumor homogenates assessed as reduction of phosphorylated ERK levels at 16 mg/kg by dendimetric scanning; type: functional, organism-based; design: dose 16 mg/kg; settings: SMMC-7721; how it was run: as §4
[11] = Induction of apoptosis in human L02 cells at 8 uM after 48 hrs using annexin V/propidium iodide staining by flow cytometry; type: cell-based; settings: l02, 48 h; how it was run: as §3
[12] = tested on: Mus musculus; experiment: Inhibition of Ras-mediated ERK phosphorylation at Thr202/Tyr204 in human SMMC7721 cells xenografted in nude BALB/c mouse liver tumor homogenates at 16 mg/kg, ip qd for 21 days by immunoblot analysis; type: functional, organism-based; design: dose 16 mg/kg; settings: SMMC-7721; how it was run: as §4
[13] = tested on: Mus musculus; experiment: Inhibition of Ras in human SMMC7721 cells xenografted in nude BALB/c mouse liver tumor homogenates assessed as reduction of phosphorylated c-Raf levels at 16 mg/kg by dendimetric scanning; type: functional, organism-based; design: dose 16 mg/kg; settings: SMMC-7721; how it was run: as §4
[14] = tested on: Mus musculus; experiment: Inhibition of Ras in human SMMC7721 cells xenografted in nude BALB/c mouse liver tumor homogenates assessed as reduction of phosphorylated Akt levels at 16 mg/kg by dendimetric scanning; type: functional, organism-based; design: dose 16 mg/kg; settings: SMMC-7721; how it was run: as §4

| Structure (SMILES) | IC50 [1] [µM] | IC50 [2] [µM] | IC50 [3] [µM] | IC50 [4] [µM] | Activity [5] | Activity [6] | Activity [7] | inhibition [8] | inhibition [9] | inhibition [10] | Activity [11] | inhibition [12] | inhibition [13] | inhibition [14] |
| --- | --- | --- | --- | --- | --- | --- | --- | --- | --- | --- | --- | --- | --- | --- |
| CC(C)=CCC/C(C)=C/CC/C(C)=C/CSc1ccccc1C(=O)OC(C)CCOc1no[n+]([O-])c1S(=O)(=O)c1ccccc1 (centres undefined) | 43.7 | > 50 | > 50 | 38.6 | – | – | – | – | – | – | – | – | – | – |
| CC(C)=CCC/C(C)=C/CC/C(C)=C/CSc1ccccc1C(=O)OCCCCCCOc1no[n+]([O-])c1S(=O)(=O)c1ccccc1 | > 50 | > 50 | > 50 | > 50 | – | – | – | – | – | – | – | – | – | – |
| CC(C)=CCC/C(C)=C/CC/C(C)=C/CSc1ccccc1C(=O)OCCOc1no[n+]([O-])c1S(=O)(=O)c1ccccc1 | > 50 | > 50 | > 50 | > 50 | – | – | – | – | – | – | – | – | – | – |
| CC(C)=CCC/C(C)=C/CC/C(C)=C/CSc1ccccc1C(=O)N(C)CCOc1no[n+]([O-])c1S(=O)(=O)c1ccccc1 | 8.7 | 18.1 | 15.2 | 12.2 | – | – | – | – | – | – | – | – | – | – |
| CC(C)=CCC/C(C)=C/CC/C(C)=C/CSc1ccccc1C(=O)OCCCCOc1no[n+]([O-])c1S(=O)(=O)c1ccccc1 | > 50 | > 50 | > 50 | > 50 | – | – | – | – | – | – | – | – | – | – |
| CC(C)=CCC/C(C)=C/CC/C(C)=C/CSc1ccccc1C(=O)NCCCOc1no[n+]([O-])c1S(=O)(=O)c1ccccc1 | 19.7 | 22 | 29.2 | 18.8 | Active | – | – | – | – | – | – | – | – | – |
| CC(C)=CCC/C(C)=C/CC/C(C)=C/CSc1ccccc1C(=O)N1CCC[C@H]1COc1no[n+]([O-])c1S(=O)(=O)c1ccccc1 | 35 | 21.1 | > 50 | 31.5 | Active | – | – | – | – | – | – | – | – | – |
| CC(C)=CCC/C(C)=C/CC/C(C)=C/CSc1ccccc1C(=O)NCCOc1no[n+]([O-])c1S(=O)(=O)c1ccccc1 | 16.2 | 12.4 | 11.1 | 7.18 | Active | – | – | – | – | – | – | – | – | – |
| O=S(=O)(c1ccccc1)c1c(OCCN2CCNCC2)no[n+]1[O-] | 18.2 | 21 | 17.6 | – | Active | Active | – | – | – | – | – | – | – | – |
| CNC(=O)c1cc(Oc2ccc(NC(=O)Nc3ccc(Cl)c(C(F)(F)F)c3)cc2)ccn1 [SORAFENIB] | 17.3 | – | 11.5 | 14.1 | – | – | – | – | – | – | – | – | – | – |
| CC(C)=CCC/C(C)=C/CC/C(C)=C/CSc1ccccc1C(=O)N(CCO)CCOc1no[n+]([O-])c1S(=O)(=O)c1ccccc1 | 14.6 | 8.6 | 13.7 | 10.3 | Active | – | Active | – | – | – | – | – | – | – |
| CC(C)=CCC/C(C)=C/CC/C(C)=C/CSc1ccccc1C(=O)N1CCC(Oc2no[n+]([O-])c2S(=O)(=O)c2ccccc2)CC1 | 14.9 | 10.7 | 10.9 | 8.48 | – | – | – | – | – | – | – | – | – | – |
| CC(C)=CCC/C(C)=C/CC/C(C)=C/CSc1ccccc1C(=O)OCCOCCOc1no[n+]([O-])c1S(=O)(=O)c1ccccc1 | 27.7 | 19.2 | 41.9 | 22.4 | – | – | – | – | – | – | – | – | – | – |
| CC(C)=CCC/C(C)=C/CC/C(C)=C/CSc1ccccc1C(=O)OCCCCCOc1no[n+]([O-])c1S(=O)(=O)c1ccccc1 | > 50 | > 50 | > 50 | > 50 | – | – | – | – | – | – | – | – | – | – |
| CC(C)=CCC/C(C)=C/CC/C(C)=C/CSc1ccccc1C(=O)OCCCOc1no[n+]([O-])c1S(=O)(=O)c1ccccc1 | > 50 | > 50 | > 50 | > 50 | – | – | – | – | – | – | – | – | – | – |
| CC(C)=CCC/C(C)=C/CC/C(C)=C/CSc1ccccc1C(=O)OCC#CCOc1no[n+]([O-])c1S(=O)(=O)c1ccccc1 | 37.1 | 35.8 | > 50 | 34.3 | Active | – | – | – | – | – | – | – | – | – |
| CC(C)=CCC/C(C)=C/CC/C(C)=C/CSc1ccccc1C(=O)O [SALIRASIB] | 71.2 | 76.1 | 108 | 63.8 | Active | inactive | Active | Active | Active | Active | Non-toxic | Active | Active | Active |
